Source: ChEMBL document CHEMBL4376875, “Synthesis and Biological Evaluation of B-Cell Lymphoma 6 Inhibitors of N-Phenyl-4-pyrimidinamine Derivatives Bearing Potent Activities against Tumor Growth” (J Med Chem, 2020)
The source made the active and inactive calls. No cut-off for these calls is given here.

Assays:
[1] = Metabolic stability in human liver assessed as intrinsic clearance; assay type: ADME, tissue-based; settings: read-out: CLH
Summary of the method: (§1)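 Incubation with human liver microsomes. Intrinsic clearance was scaled to liver using 45 mg microsomal protein per g liver and 20 g liver per kg body weight. Half-life was also determined.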

[2] = tested on: L02; assay: Cytotoxicity against human LO2 cells assessed as reduction in cell viability incubated for 72 hrs by CCK8 assay; settings: L02, 72 h
[3] = tested on: Mus musculus; assay: Upregulation of CXCR4 mRNA expression in SCID mouse xenografted with human SUDHL4 cells at 5 to 10 mg/kg, iv administered 3 days once for 15 days by qPCR analysis; assay type: functional, organism-based
Summary of the method: (§2)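 Male SCID mice, 6 weeks old, received 1 × 10⁷ SUDHL4 cells s.c. At about 100 mm³, mice were randomized (n = 7) to vehicle (20% 2-hydroxypropyl-β-cyclodextrin) or 5 or 10 mg/kg every 3 days i.v. for 15 days. Body weight and caliper volume (L × W² × 0.52) were recorded every 3 days. At sacrifice, tissues were fixed in 4% paraformaldehyde and paraffin-embedded for H&E or Ki67 IHC. Tumor mRNA was assayed by qPCR.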

[4] = Toxicity in SCID mouse xenografted with human SUDHL4 cells assessed as adverse effect on lungs morphology at 5 to 10 mg/kg, iv administered 3 days once for 15 days by H and E staining analysis; assay type: organism-based; settings: in vivo; summary of the method: as §2
[5] = tested on: SUD4; assay: Antitumor activity against human SUDHL4 cells xenografted in SCID mouse assessed as reduction in tumor growth at 5 mg/kg, iv administered 3 days once for 15 days and measured every 3 days; assay type: functional, organism-based; summary of the method: as §2
[6] = tested on: SUD4; assay: Induction of apoptosis in human SUDHL4 cells assessed as early apoptotic cells at 2.5 uM incubated for 48 hrs by annexin V-FITC and propidium iodide staining based flow cytometry analysis (reference value: 2.62%); assay type: functional
[7] = Toxicity in SCID mouse xenografted with human SUDHL4 cells assessed as reduction in body weight at 5 to 10 mg/kg, iv administered 3 days once for 15 days and measured every 3 days; assay type: organism-based; settings: in vivo; summary of the method: as §2
[8] = Toxicity in SCID mouse xenografted with human SUDHL4 cells assessed as adverse effect on heart morphology at 5 to 10 mg/kg, iv administered 3 days once for 15 days by H and E staining analysis; assay type: organism-based; settings: in vivo; summary of the method: as §2
[9] = tested on: SUD4; assay: Antiproliferative activity against human SUDHL4 cells assessed as living cells and S phase cells at 1.25 uM incubated for 48 hrs by Edu based flow cytometry analysis (reference value: 48.3%)
[10] = Toxicity in SCID mouse xenografted with human SUDHL4 cells assessed as adverse effect on kidney morphology at 5 to 10 mg/kg, iv administered 3 days once for 15 days by H and E staining analysis; assay type: organism-based; settings: in vivo; summary of the method: as §2
[11] = tested on: SUD4; assay: Antiproliferative activity against human SUDHL4 cells assessed as living cells and S phase cells at 0.625 uM incubated for 48 hrs by Edu based flow cytometry analysis (reference value: 48.3%)
[12] = tested on: Toledo; assay: Antiproliferative activity against BCL6-negative human Toledo cells assessed as reduction in cell viability incubated for 72 hrs by CCK8 assay
[13] = tested on: NCM460; assay: Cytotoxicity against human NCM460 cells assessed as reduction in cell viability incubated for 72 hrs by CCK8 assay; settings: NCM460, 72 h
[14] = species: Mus musculus; settings: C57BL/6, 10 mg/kg
[15] = tested on: Toledo; assay: Effect on ATR mRNA expression in BCL6-negative human Toledo cells at 1.25 to 5 uM incubated for 24 hrs by RT-PCR analysis; assay type: functional, cell-based
Summary of the method: (§3)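 Toledo cells (BCL6-independent) were exposed to 1.25, 2.50 or 5.00 μM for 24 h, then mRNA was collected. Target-gene transcripts were quantified by real-time quantitative PCR against vehicle control.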

[16] = Cytotoxicity against HAF cells assessed as reduction in cell viability incubated for 72 hrs by CCK8 assay; settings: Homo sapiens
[17] = tested on: SUD4; assay: Induction of apoptosis in human SUDHL4 cells assessed as early apoptotic cells at 1.25 uM incubated for 48 hrs by annexin V-FITC and propidium iodide staining based flow cytometry analysis (reference value: 2.62%); assay type: functional
[18] = tested on: Toledo; assay: Effect on CDKN1A mRNA expression in BCL6-negative human Toledo cells at 1.25 to 5 uM incubated for 24 hrs by RT-PCR analysis; assay type: functional, cell-based; summary of the method: as §3
[19] = tested on: PNT1A; assay: Cytotoxicity against human PNT1A cells assessed as reduction in cell viability incubated for 72 hrs by CCK8 assay
[20] = tested on: Mus musculus; assay: Upregulation of CD69 mRNA expression in SCID mouse xenografted with human SUDHL4 cells at 5 to 10 mg/kg, iv administered 3 days once for 15 days by qPCR analysis; assay type: functional, organism-based; summary of the method: as §2
[21] = tested on: Mus musculus; assay: Upregulation of ATR mRNA expression in SCID mouse xenografted with human SUDHL4 cells at 5 to 10 mg/kg, iv administered 3 days once for 15 days by qPCR analysis; assay type: functional, organism-based; summary of the method: as §2
[22] = tested on: SUD4; assay: Induction of apoptosis in human SUDHL4 cells assessed as late apoptotic cells at 0.625 uM incubated for 48 hrs by annexin V-FITC and propidium iodide staining based flow cytometry analysis (reference value: 1.39%); assay type: functional
[23] = tested on: SUD4; assay: Antiproliferative activity against human SUDHL4 cells assessed as living cells and S phase cells at 2.5 uM incubated for 48 hrs by Edu based flow cytometry analysis (reference value: 48.3%)
[24] = Metabolic stability in human liver microsomes assessed as compound remaining measured after 60 mins; assay type: ADME, Microsome; settings: read-out: Stability
[25] = tested on: Toledo; assay: Effect on CXCR4 mRNA expression in BCL6-negative human Toledo cells at 1.25 to 5 uM incubated for 24 hrs by RT-PCR analysis; assay type: functional, cell-based; summary of the method: as §3
[26] = species: Mus musculus; settings: C57BL/6, 10 mg/kg; remark: listed apart in the source
[27] = tested on: SUD4; assay: Antiproliferative activity against human SUDHL4 cells assessed as reduction in cell viability incubated for 72 hrs by CCK8 assay; settings: SU-DHL-4, 72 h
[28] = tested on: OCI-Ly7; assay: Antiproliferative activity against human OCI-LY7 cells assessed as reduction in cell viability incubated for 72 hrs by CCK8 assay; settings: OCI-Ly7, 72 h
[29] = Toxicity in SCID mouse xenografted with human SUDHL4 cells assessed as adverse effect on spleen morphology at 5 to 10 mg/kg, iv administered 3 days once for 15 days by H and E staining analysis; assay type: organism-based; settings: in vivo; summary of the method: as §2
[30] = Metabolic stability in human liver microsomes assessed as intrinsic clearance per mg of protein; assay type: ADME, Microsome; settings: read-out: CLH; summary of the method: as §1
[31] = Protein binding in human plasma; assay type: ADME, cell-free; settings: read-out: PPB (converted)
Summary of the method: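 Human plasma protein binding was measured by a contract laboratory.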

[32] = tested on: Farage; assay: Antiproliferative activity against human Farage cells assessed as reduction in cell viability incubated for 72 hrs by CCK8 assay
[33] = tested on: Toledo; assay: Effect on p53 mRNA expression in BCL6-negative human Toledo cells at 1.25 to 5 uM incubated for 24 hrs by RT-PCR analysis; assay type: functional, cell-based; summary of the method: as §3
[34] = tested on: Toledo; assay: Effect on CD69 mRNA expression in BCL6-negative human Toledo cells at 1.25 to 5 uM incubated for 24 hrs by RT-PCR analysis; assay type: functional, cell-based; summary of the method: as §3

COc1cc(Nc2nc(N3C[C@@H](C)N[C@@H](C)C3)ncc2F)ccc1NC(=O)c1ccc(C2=CCCC2)s1
CLint scaled [1]: < 2.28 L/h/kg | IC50 [2]: 13.1 µM | Activity [3]: Active | Activity [4]: Non-Toxic | Activity [5]: Active | Activity [6]: 5.91% | Activity [7]: Non-Toxic | Activity [8]: Non-Toxic | Activity [9]: 12.5% | Activity [10]: Non-Toxic | Activity [11]: 27.3% | IC50 [12]: 3.25 µM | IC50 [13]: 32.4 µM | inhibition [14]: Active | Activity [15]: inactive | IC50 [16]: 26.4 µM | Activity [17]: 3.57% | Activity [18]: inactive | IC50 [19]: 8.13 µM | Activity [20]: Active | Activity [21]: Active | Activity [22]: 3.35% | Activity [23]: 6.6% | remaining at 1 h [24]: 102% | Activity [25]: inactive | inhibition [26]: Active | IC50 [27]: 0.92 µM | IC50 [28]: 1.62 µM | Activity [29]: Non-Toxic | microsomal CLint [30]: < 9.6 µL/min/mg | fraction unbound [31]: 0.076 | IC50 [32]: 1.26 µM | Activity [33]: inactive | Activity [34]: inactive
